Values belong to the compound of their own block, whether it stands above or below them. Activity calls are given as the source filed them. No cut-off for these calls is given here.
Columns and labels:
[1] = target: T1, Polyunsaturated fatty acid lipoxygenase ALOX15 (Homo sapiens) (UniProt P16050); test: Inhibition of 15-lipoxygenase in A23187-stimulated human PMNL assessed as reduction of 15(S)-H(P)ETE formation preincubated 15 mins by RP-HPLC analysis in presence of exogenous arachidonic acid
T1 sequence (whole entry): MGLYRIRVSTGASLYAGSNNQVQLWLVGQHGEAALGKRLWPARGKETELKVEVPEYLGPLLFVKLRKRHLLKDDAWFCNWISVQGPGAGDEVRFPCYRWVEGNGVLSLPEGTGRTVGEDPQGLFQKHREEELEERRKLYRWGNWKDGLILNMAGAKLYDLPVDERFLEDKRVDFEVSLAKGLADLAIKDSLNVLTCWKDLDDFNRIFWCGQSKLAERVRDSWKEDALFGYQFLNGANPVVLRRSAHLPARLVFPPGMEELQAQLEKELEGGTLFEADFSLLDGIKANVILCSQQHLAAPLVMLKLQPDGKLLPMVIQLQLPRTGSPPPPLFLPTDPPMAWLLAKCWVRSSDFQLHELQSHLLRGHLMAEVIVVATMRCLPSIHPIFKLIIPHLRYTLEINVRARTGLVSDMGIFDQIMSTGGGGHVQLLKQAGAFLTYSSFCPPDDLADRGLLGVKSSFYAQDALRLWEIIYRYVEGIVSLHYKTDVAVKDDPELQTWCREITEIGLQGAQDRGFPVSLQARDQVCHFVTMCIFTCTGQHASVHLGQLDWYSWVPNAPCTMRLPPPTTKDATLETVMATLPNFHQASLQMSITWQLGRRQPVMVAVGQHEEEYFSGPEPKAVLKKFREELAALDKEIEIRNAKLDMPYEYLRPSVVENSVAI
How it was run: (§1)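 Freshly isolated human PMNL (5 × 10⁶/mL in PBS pH 7.4 with 1 mg/mL glucose and 1 mM CaCl₂) preincubated with compound 15 min at 37 °C, then stimulated with 2.5 μM A23187 plus exogenous AA for 10 min at 37 °C. Stopped with methanol, PGB₁ added as internal standard, extracted, HPLC: 15(S)-H(p)ETE taken as 15-LO product, 12(S)-H(p)ETE as 12-LO product (platelet-type 12-LO from PMNL-adherent platelets).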

[2] = target: T2, Polyunsaturated fatty acid lipoxygenase ALOX12 (Homo sapiens) (UniProt P18054); test: Inhibition of 12-lipoxygenase in A23187-stimulated human PMNL assessed as reduction of 12(S)-H(P)ETE formation preincubated 15 mins by RP-HPLC analysis in presence of exogenous arachidonic acid; how it was run: as §1
T2 sequence (whole entry): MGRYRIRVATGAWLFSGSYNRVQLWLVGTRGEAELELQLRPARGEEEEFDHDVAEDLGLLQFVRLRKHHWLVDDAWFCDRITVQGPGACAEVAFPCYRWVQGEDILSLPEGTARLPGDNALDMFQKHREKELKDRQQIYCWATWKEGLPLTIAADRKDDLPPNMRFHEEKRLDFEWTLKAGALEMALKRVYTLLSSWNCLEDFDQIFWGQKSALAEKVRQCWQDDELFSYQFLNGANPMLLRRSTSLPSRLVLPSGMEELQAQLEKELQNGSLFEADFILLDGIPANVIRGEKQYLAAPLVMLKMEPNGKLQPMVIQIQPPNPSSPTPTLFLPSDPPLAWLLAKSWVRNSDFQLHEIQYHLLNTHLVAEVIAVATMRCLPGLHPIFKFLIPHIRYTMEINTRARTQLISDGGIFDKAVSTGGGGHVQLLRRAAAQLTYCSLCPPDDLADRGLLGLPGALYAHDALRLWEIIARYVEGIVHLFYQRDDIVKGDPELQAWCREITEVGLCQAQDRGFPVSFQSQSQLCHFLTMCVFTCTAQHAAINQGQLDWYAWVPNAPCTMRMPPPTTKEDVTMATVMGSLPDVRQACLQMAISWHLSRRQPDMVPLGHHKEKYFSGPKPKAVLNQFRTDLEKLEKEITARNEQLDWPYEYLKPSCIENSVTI

[3] = test system: Radical scavenging activity; test: Antioxidant activity assessed as DPPH radical scavenging activity at 100 uM; format: functional
How it was run: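 Non-enzymatic radical scavenging test: reduction of 1,1-diphenyl-2-picrylhydrazyl (DPPH) measured with test compound up to 100 μM; ascorbic acid and L-cysteine run as reference reductants.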

Prostaglandin E synthase = target: T3, Prostaglandin E synthase (Homo sapiens, UniProt O14684); test: Inhibition of mPGES-1 in human IL-1beta-stimulated A549 cell microsomes assessed as reduction of PGE2 formation from PGH2 after 15 mins by RP-HPLC analysis; parameters: species or system Microsome
T3 sequence (O14684 whole entry): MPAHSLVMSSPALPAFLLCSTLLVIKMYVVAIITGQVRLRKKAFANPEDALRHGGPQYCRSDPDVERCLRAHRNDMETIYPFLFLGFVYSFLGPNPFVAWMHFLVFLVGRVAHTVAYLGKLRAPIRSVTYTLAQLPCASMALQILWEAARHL
How it was run: (§2)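 A549 cells in DMEM with 2% FCS for 16 h, induced with IL-1β (1 ng/mL) for 72 h, homogenized. Microsomal pellet (174 000 × g) diluted in 0.1 M potassium phosphate pH 7.4 with 2.5 mM glutathione, given compound or DMSO for 15 min. PGH₂ added (20 μM final), 1 min at 4 °C, stopped with FeCl₂/citric acid. PGE₂ by SPE and RP-HPLC (UV 195 nm), 11β-PGE₂ internal standard. Tested up to 10 μM; IC₅₀ reported only above 50% inhibition at 10 μM.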

[4] = target: T4, Polyunsaturated fatty acid 5-lipoxygenase (Homo sapiens, UniProt P09917); test: Inhibition of human recombinant 5-lipoxygenase-mediated product formation from arachidonic acid after 5 to 10 mins by HPLC analysis
T4 sequence (P09917 whole entry): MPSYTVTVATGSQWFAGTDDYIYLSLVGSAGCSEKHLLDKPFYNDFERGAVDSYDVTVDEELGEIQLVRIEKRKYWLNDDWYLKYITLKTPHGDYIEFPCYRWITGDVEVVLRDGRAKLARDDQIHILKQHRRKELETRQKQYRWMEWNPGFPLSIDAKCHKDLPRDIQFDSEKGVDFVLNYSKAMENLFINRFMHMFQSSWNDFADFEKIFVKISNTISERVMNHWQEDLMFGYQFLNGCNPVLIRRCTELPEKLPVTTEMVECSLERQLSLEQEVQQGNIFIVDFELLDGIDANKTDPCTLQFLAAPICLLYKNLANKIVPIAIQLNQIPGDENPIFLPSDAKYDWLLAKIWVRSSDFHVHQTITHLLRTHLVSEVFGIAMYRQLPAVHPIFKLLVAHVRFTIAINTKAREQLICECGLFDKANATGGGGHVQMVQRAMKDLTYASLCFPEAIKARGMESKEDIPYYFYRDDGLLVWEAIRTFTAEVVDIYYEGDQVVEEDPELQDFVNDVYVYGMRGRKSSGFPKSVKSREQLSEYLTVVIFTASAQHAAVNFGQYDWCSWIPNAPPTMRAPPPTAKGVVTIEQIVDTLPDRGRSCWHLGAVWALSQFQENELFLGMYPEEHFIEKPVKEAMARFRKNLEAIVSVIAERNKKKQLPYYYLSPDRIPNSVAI
How it was run: (§3)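 Human 5-LO expressed in E. coli BL21 (pT3-5LO) at 37 °C, purified and used at once. Enzyme (0.5 μg/mL in PBS/EDTA with 1 mM ATP) preincubated with compound 5–10 min at 4 °C, prewarmed 30 s at 37 °C, started with 2 mM CaCl₂ + 20 μM AA (±1 μM 13(S)-HpODE), 10 min at 37 °C, stopped with cold methanol, products by HPLC.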

[5] = target: T1, Polyunsaturated fatty acid lipoxygenase ALOX15 (Homo sapiens); test: Inhibition of 15-lipoxygenase in A23187-stimulated human PMNL assessed as reduction of 15(S)-H(P)ETE formation up to 10 uM preincubated 15 mins by RP-HPLC analysis in presence of exogenous arachidonic acid; how it was run: as §1
[6] = target: T2, Polyunsaturated fatty acid lipoxygenase ALOX12 (Homo sapiens); test: Inhibition of 12-lipoxygenase in A23187-stimulated human PMNL assessed as reduction of 12(S)-H(P)ETE formation up to 10 uM preincubated 15 mins by RP-HPLC analysis in presence of exogenous arachidonic acid; how it was run: as §1
[7] = target: T4, Polyunsaturated fatty acid 5-lipoxygenase; test: Inhibition of 5-lipoxygenase in human PMNL S100 supernatant assessed as inhibition of enzyme product formation preincubated for 5 to 10 mins before arachidonic acid addition by HPLC analysis
How it was run: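 PMNL (5 × 10⁶/mL in PBS/1 mM EDTA) sonicated, centrifuged 100 000 × g for 1 h at 4 °C. S100 diluted in PBS/EDTA with 1 mM ATP, ±1 mM DTT, and preincubated with compound or 0.3% DMSO 5–10 min at 4 °C. Prewarmed 30 s at 37 °C, started with 2 mM CaCl₂ + 20 μM AA, 10 min at 37 °C, stopped with cold methanol, 5-LO products by HPLC.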

[8] = target: T4, Polyunsaturated fatty acid 5-lipoxygenase; test: Inhibition of 5-lipoxygenase-mediated 5(S)-H(p)ETE formation in fMLP-stimulated human PMNL incubated 10 mins prior to fMLP challenge
[9] = target: T5, Prostaglandin E synthase (Homo sapiens) (UniProt O14684); test: Inhibition of mPGES-1 in human IL-1beta-stimulated A549 cell microsomes assessed as residual activity by measuring reduction of PGE2 formation from PGH2 at 10 uM after 15 mins by RP-HPLC analysis; conditions: Microsome; how it was run: as §2
T5 sequence (whole entry): T3 sequence (O14684 whole entry)

[10] = target: T6, Polyunsaturated fatty acid 5-lipoxygenase (Homo sapiens) (UniProt P09917); test: Inhibition of human recombinant 5-lipoxygenase-mediated product formation from arachidonic acid assessed as remaining activity at 10 uM after 5 to 10 mins by HPLC analysis; how it was run: as §3
T6 sequence (whole entry): T4 sequence (P09917 whole entry)

[11] = Cytotoxicity in human polymorphonuclear leukocytes assessed as cell viability at 10 uM after 30 mins by MTT assay
[12] = target: T4, Polyunsaturated fatty acid 5-lipoxygenase; test: Inhibition of 5-lipoxygenase-mediated 5(S)-H(p)ETE formation in A23187-stimulated human PMNL incubated 10 mins prior to A23187 challenge
[13] = target: Prostaglandin G/H synthase 1 (Ovis aries) (UniProt P05979); test: Inhibition of ovine COX-1 mediated formation of 12-HHT from arachidonic acid assessed as remaining activity at 10 uM after 5 mins by HPLC analysis
[14] = target: Prostaglandin G/H synthase 2 (Homo sapiens) (UniProt P35354); test: Inhibition of human recombinant COX-2 mediated formation of 12-HHT from arachidonic acid assessed as remaining activity at 10 uM after 5 mins by HPLC analysis
[15] = target: T6, Polyunsaturated fatty acid 5-lipoxygenase (Homo sapiens); test: Selectivity ratio of IC50 for human recombinant 5-lipoxygenase in cell-free system to IC50 for 5-lipoxygenase-mediated 5(S)-H(p)ETE formation in A23187-stimulated PMNL
[16] = target: T6, Polyunsaturated fatty acid 5-lipoxygenase (Homo sapiens); test: Inhibition of human recombinant 5-lipoxygenase-mediated product formation from arachidonic acid assessed as remaining activity at 1 uM after 5 to 10 mins by HPLC analysis; how it was run: as §3

SMILES: Cc1ccc(-c2cc(C(F)(F)F)nn2-c2ccc(S(N)(=O)=O)cc2)cc1
inhibition [1]: inactive | inhibition [2]: inactive

SMILES: O=C1O[C@H]([C@@H](O)CO)C(O)=C1O
Activity [3]: Active

SMILES: N[C@@H](CS)C(=O)O
Activity [3]: Active

Continued, in another order:

IC50 (Prostaglandin E synthase): 2000 nM | IC50 [4]: 2.8 µM | inhibition [5]: inactive | inhibition [6]: inactive | IC50 [7]: 12.5 µM | IC50 [8]: 400 nM
SMILES: CCCCCCC(Sc1nc(OCCc2ccccc2)cc(OCCc2ccccc2)n1)C(=O)O (stereo unspecified)
Activity [3]: inactive

IC50 (Prostaglandin E synthase): > 10000 nM | Activity [9]: 74% | IC50 [4]: 10 µM | Activity [10]: 55.5% | IC50 [12]: 400 nM | Activity [13]: 92.3% | Activity [14]: 106% | Ratio IC50 [15]: > 20
SMILES: CCCC/C(=C\c1cc(OCCC2CCCCC2)ccc1OCc1ccc(C(F)(F)F)cc1)C(=O)O
Activity [11]: Non-toxic

inhibition [16]: inactive
SMILES: CC(C)c1ccc2c(c1)c(SC(C)(C)C)c(CC(C)(C)C(=O)O)n2Cc1ccc(Cl)cc1

From ChEMBL document CHEMBL2169781, “Discovery and biological evaluation of a novel class of dual microsomal prostaglandin E2 synthase-1/5-lipoxygenase inhibitors based on 2-[(4,6-diphenethoxypyrimidin-2-yl)thio]hexanoic acid” (J Med Chem, 2011)
